The values that follow come from ChEMBL document CHEMBL1142137 (Antimicrob Agents Chemother, 2007).

In brackets after ≈: the same amount, converted by molar mass.

The MIC is the lowest concentration found to suppress growth. A low value points to inhibition by little substance. As a reminder, the Cmax is the peak of the concentration-time curve. In general, half-life refers to the time in which the quantity being followed falls by half. High values mean slow loss, low ones fast loss. In general, AUC refers to the area under the concentration-time curve, a measure of exposure. Higher therefore signals high exposure.

The test system of data set [1] is Streptococcus pneumoniae. Kind of data set: Antibacterial activity against penicillin-resistant Streptococcus pneumoniae P-54988. In kind it is functional. Put shortly: (§1)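 Tube dilution in Mueller-Hinton infusion broth with 5% sterile horse serum, using twofold antibiotic dilutions. Tubes were incubated 18 h at 37°C in 10% CO2-air. MIC was the lowest concentration with no turbidity visible to the naked eye.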

In data set [2] the test system is Streptococcus pneumoniae. Put plainly: Antibacterial activity against penicillin-resistant Streptococcus pneumoniae P-12698. In kind it is functional. Put shortly:
as §1

Data set [3] concerns Streptococcus pneumoniae. Put plainly: Antibacterial activity against penicillin-resistant Streptococcus pneumoniae P-15986. In kind it is functional. The method in brief:
as §1

The nature of data set [4]: Cmax in leukopenic mouse with renal failure at 7 mg/kg, sc after 0.5 hrs. In kind it is ADME, organism-based. The arrangement: dose 7 mg/kg, route subcutaneous. As to conditions: in vivo.
A short description of data set [5]: Cmax in leukopenic mouse with renal failure at 15 mg/kg, sc after 0.5 hrs. In kind it is ADME, organism-based. The arrangement: dose 15 mg/kg, route subcutaneous. As to conditions: in vivo.
Data set [6] is described as follows: Cmax in leukopenic mouse with renal failure at 25 mg/kg, sc after 0.5 hrs. In kind it is ADME, organism-based. More on the design: dose 25 mg/kg, route subcutaneous. Particulars: in vivo.
The nature of data set [7]: Cmax in human at 1 g, po after 0.5 hrs. In kind it is ADME, organism-based. Particulars: in vivo. The arrangement: dose 1 g, route oral.
Data set [8] can be described thus: Half life in leukopenic mouse with renal failure at 7 mg/kg, sc. In kind it is ADME, organism-based. The arrangement: dose 7 mg/kg, route subcutaneous. As to conditions: in vivo. Put shortly: (§2)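 Terminal t1/2 = ln 2/kel, kel from least-squares slope of linear portions of log concentration-time curve; data fitted to one-compartment open model, zero-order absorption, first-order elimination.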

The nature of data set [9]: Half life in leukopenic mouse with renal failure at 15 mg/kg, sc. In kind it is ADME, organism-based. The arrangement: dose 15 mg/kg, route subcutaneous. Particulars: in vivo. The method in brief:
as §2

The nature of data set [10]: Half life in leukopenic mouse with renal failure at 25 mg/kg, sc. In kind it is ADME, organism-based. More on the design: dose 25 mg/kg, route subcutaneous. Particulars: in vivo. Put shortly:
as §2

A short description of data set [11]: Half life in human at 1 g, po. As to conditions: in vivo. In kind it is ADME, organism-based.
Data set [12] is described as follows: AUC in leukopenic mouse with renal failure at 7 mg/kg, sc. In kind it is ADME, organism-based. The arrangement: dose 7 mg/kg, route subcutaneous. Particulars: plasma. The method in brief: (§3)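 Uninfected female Swiss mice (6-7 weeks) made leukopenic with cyclophosphamide (150 mg/kg i.p. […] from 4 days pre-challenge) and given uranyl nitrate 6 mg/kg i.p. once, 4 days earlier. […] AUC0-24 by trapezoid method from one-compartment fit.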

A short description of data set [13]: AUC in leukopenic mouse with renal failure at 15 mg/kg, sc. In kind it is ADME, organism-based. More on the design: dose 15 mg/kg, route subcutaneous. As to conditions: plasma. The method in brief: as §3
A short description of data set [14]: AUC in leukopenic mouse with renal failure at 25 mg/kg, sc. In kind it is ADME, organism-based. More on the design: dose 25 mg/kg, route subcutaneous. As to conditions: plasma. Put shortly: as §3
The nature of data set [15]: AUC in human at 1 g, po. In kind it is ADME, organism-based. As to conditions: plasma.
For data set [16], the system named is Mus musculus. Put plainly: T>MIC in leukopenic mouse with renal failure at 7 mg/kg, sc. In kind it is ADME, organism-based. More on the design: dose 7 mg/kg, route subcutaneous. As to conditions: in vivo.
Data set [17] concerns Mus musculus. Kind of data set: T>MIC in leukopenic mouse with renal failure at 15 mg/kg, sc. In kind it is ADME, organism-based. More on the design: dose 15 mg/kg, route subcutaneous. Particulars: in vivo.
In data set [18] the test system is Mus musculus. Put plainly: T>MIC in leukopenic mouse with renal failure at 25 mg/kg, sc. In kind it is ADME, organism-based. The arrangement: dose 25 mg/kg, route subcutaneous. As to conditions: in vivo.
Data set [19] concerns Mus musculus. Put plainly: Effect on survival of Swiss mouse infected with penicillin-resistant Streptococcus pneumoniae P-54988 at 15 mg/kg, sc. As to conditions: route subcutaneous. In kind it is functional. The method in brief: (§4)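 Female Swiss albino mice, 6-7 weeks old, made leukopenic with cyclophosphamide 150 mg/kg ip daily ×3 from 4 days before challenge. Renal failure from one uranyl nitrate 6 mg/kg ip dose 4 days before challenge. Intratracheal inoculum of ~10^7 log-phase CFU under pentobarbital. […] 12-15 mice/group; deaths recorded daily for 10 days; Mantel-Haenszel comparison.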

In data set [20] the test system is Mus musculus. Kind of data set: Effect on survival of Swiss mouse infected with penicillin-resistant Streptococcus pneumoniae P-12698 at 15 mg/kg, sc. In kind it is functional. Particulars: route subcutaneous. The method in brief:
as §4

The subject of data set [21] is Mus musculus. Put plainly: Effect on survival of Swiss mouse infected with penicillin-resistant Streptococcus pneumoniae P-12698 at 25 mg/kg, sc. In kind it is functional. Particulars: route subcutaneous. Put shortly: as §4
Data set [22] deals with Mus musculus. Kind of data set: Effect on survival of Swiss mouse infected with penicillin-resistant Streptococcus pneumoniae P-15986 at 15 mg/kg, sc. In kind it is functional. Particulars: route subcutaneous. Put shortly: as §4
Data set [23] relates to Streptococcus pneumoniae. Put plainly: Antibacterial activity against penicillin-susceptible Streptococcus pneumoniae P-52181.
Data set [24] concerns Mus musculus. Kind of data set: Effect on survival of Swiss mouse infected with penicillin-susceptible Streptococcus pneumoniae P-52181 at 15 mg/kg, sc.

Turning to `CC1(C)S[C@@H]2[C@H](NC(=O)[C@H](N)c3ccc(O)cc3)C(=O)N2[C@H]1C(=O)O` [AMOXICILLIN], the MIC was found to be 2 µg/mL (≈ 5.47 µM) against Streptococcus pneumoniae [1], 2 µg/mL (≈ 5.47 µM) in the data set with Streptococcus pneumoniae [2], 4 µg/mL (≈ 10.9 µM) against Streptococcus pneumoniae [3] and 0.03 µg/mL (≈ 0.0821 µM) against Streptococcus pneumoniae [23]. Besides, the Cmax in [4] came out at 13000 ng/mL; in data set [5] it was 28000 ng/mL; in [6], 85000 ng/mL; in [7] it was 19000 ng/mL. For the same compound, the half-life in [8] was 1.6 h; in [9], 1.6 h; in [10] it was 1.7 h; in data set [11] it was 1.5 h. Besides, the AUC in data set [12] turned out to be 46000 ng·h/mL; in data set [13], 80000 ng·h/mL; in [14], 227000 ng·h/mL; in [15], 68000 ng·h/mL. Further, the figures for the “T>MIC” value with Mus musculus [16], with Mus musculus [17] and with Mus musculus [18] were 4 h, 4 h and 8 h, respectively. Further, the survival at 15 mg/kg came out at 81% in the data set on Mus musculus [19], 50% with Mus musculus [20], 82% in the data set with Mus musculus [22] and 83% with Mus musculus [24]. In the data set on Mus musculus [21], this compound returned a survival at 25 mg/kg of 57%.
